Test results from ChEMBL document CHEMBL4477178, “Biflorin, Isolated from the Flower Buds of Syzygium aromaticum L., Suppresses LPS-Induced Inflammatory Mediators via STAT1 Inactivation in Macrophages and Protects Mice from Endotoxin Shock” (J Nat Prod, 2016).
Activity calls are given as the source filed them. The calls are words filed in the database; no cut-off is given here.

Columns and labels:
[1] = biological target: T1, Signal transducer and activator of transcription 1 (Mus musculus) (UniProt P42225); test: Inhibition of LPS-induced STAT1 phosphorylation at Y701 in mouse RAW264.7 cells at 15 to 60 uM preincubated for 1 hr followed by LPS challenge for 120 mins by Western blot analysis; format: cell-based
T1 sequence (whole entry): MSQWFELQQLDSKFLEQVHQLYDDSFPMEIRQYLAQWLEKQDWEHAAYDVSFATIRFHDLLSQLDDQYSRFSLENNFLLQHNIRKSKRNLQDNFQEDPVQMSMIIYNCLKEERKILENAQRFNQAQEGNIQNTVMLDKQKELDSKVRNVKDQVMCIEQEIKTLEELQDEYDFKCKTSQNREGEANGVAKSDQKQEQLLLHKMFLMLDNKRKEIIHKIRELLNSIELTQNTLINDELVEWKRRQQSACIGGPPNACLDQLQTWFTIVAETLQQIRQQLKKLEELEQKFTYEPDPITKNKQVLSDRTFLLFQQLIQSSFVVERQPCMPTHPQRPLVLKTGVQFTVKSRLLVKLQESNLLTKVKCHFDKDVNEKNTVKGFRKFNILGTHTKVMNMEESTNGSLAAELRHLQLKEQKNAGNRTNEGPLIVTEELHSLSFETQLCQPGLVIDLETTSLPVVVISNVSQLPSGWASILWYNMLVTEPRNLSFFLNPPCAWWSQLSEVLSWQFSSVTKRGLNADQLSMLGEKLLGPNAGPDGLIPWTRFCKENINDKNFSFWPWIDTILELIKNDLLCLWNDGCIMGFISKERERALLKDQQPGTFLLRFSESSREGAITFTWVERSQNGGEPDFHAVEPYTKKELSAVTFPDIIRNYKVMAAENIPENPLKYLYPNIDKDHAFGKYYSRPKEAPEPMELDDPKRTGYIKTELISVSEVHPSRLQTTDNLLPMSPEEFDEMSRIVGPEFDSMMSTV
Outline: (§1)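 RAW 264.7 pretreated 1 h at 15, 30 or 60 μM, then LPS 10 ng/mL: 120 min for p-STAT1 Y701, 15 min for p-STAT1 S727, 120 min for p-STAT3 Y705. Western blot with phospho-specific and total STAT1/STAT3 antibodies, β-actin control; three independent experiments.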

Peritoneal macrophage = test: Antiinflammatory activity in C57BL/6 mouse peritoneal macrophages assessed as inhibition of LPS-induced TNF-alpha production at 60 uM preincubated for 1 hr followed by LPS challenge for 48 hrs by ELISA method; format: functional; conditions: C57BL/6, Peritoneal macrophage
[2] = biological target: T1, Signal transducer and activator of transcription 1 (Mus musculus); test: Inhibition of LPS-induced STAT1 phosphorylation at S727 in C57BL/6 mouse peritoneal macrophages at 15 to 60 uM preincubated for 1 hr followed by LPS challenge for 30 mins by Western blot analysis
Outline: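 Thioglycolate-elicited C57BL/6 peritoneal macrophages pretreated 1 h at 15, 30 or 60 μM, then LPS 10 μg/mL: 120 min for p-STAT1 Y701, 30 min for p-STAT1 S727, 60 min for p-STAT3 Y705. Western blot with phospho-specific and total STAT antibodies, β-actin control; three independent experiments.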

RAW264.7 [3] = test: Antiinflammatory activity in mouse RAW264.7 cells assessed as inhibition of LPS-induced TNF-alpha mRNA expression at 60 uM after 2 to 12 hrs by qRT-PCR method; format: functional, cell-based
Outline: (§2)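 RAW 264.7 stimulated with LPS 10 ng/mL with or without 60 μM for 2, 4, 6 and 12 h. Total RNA (1 μg) reverse-transcribed with MuLV RT and random primer; SYBR green real-time qPCR with gene-specific primers, triplicate Ct normalized to β-actin. Mean ± SD, three independent experiments.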

Mus musculus [4] = test: Inhibition of LPS-induced COX-2 mRNA expression in C57BL/6 mouse liver at 10 mg/kg, ip pretreated for 1 hr followed by LPS challenge for 6 hrs by qRT-PCR method; format: functional, organism-based
Outline: (§3)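 Male C57BL/6 mice given 10 mg/kg i.p. or vehicle 1 h before LPS (Salmonella enterica, 25 mg/kg i.p.); liver collected 6 h after LPS, frozen at −80 °C. Liver mRNA by SYBR qRT-PCR normalized to β-actin; protein by Western blot for p-STAT1 (Y701, S727). Eight mice per group; mean ± SD.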

[5] = biological target: T1, Signal transducer and activator of transcription 1 (Mus musculus); test: Inhibition of LPS-induced STAT1 phosphorylation at S727 in mouse RAW264.7 cells at 15 to 60 uM preincubated for 1 hr followed by LPS challenge for 15 mins by Western blot analysis; format: cell-based; outline: as §1
RAW264.7 [6] = test: Antiinflammatory activity in mouse RAW264.7 cells assessed as inhibition of LPS-induced iNOS promoter activity at 60 uM preincubated for 1 hr followed by LPS challenge for 6 to 12 hrs by reporter gene assay; format: functional, cell-based
Outline: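 RAW 264.7 transiently cotransfected with promoter-luciferase construct (pGL3-iNOS, pGL3-COX-2 or pTNF-α-luc) plus phRL-TK internal control; 6 h after transfection pretreated 1 h with 60 μM, then LPS 10 ng/mL for 6 or 12 h. Cells washed in cold PBS, lysed, luciferase read. Mean ± SD, three independent experiments.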

Rattus norvegicus [7] = test: Antiinflammatory activity in Sprague-Dawley rat assessed as inhibition of croton oil-induced inflammatory cell infiltration at 10 mg/kg, ip administered 1 hr before croton oil challenge measured after 3 hrs by hematoxylin and eosin staining based assay; format: functional, organism-based
Outline: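 SD male rats dosed i.p. (10 mg/kg) 1 h before topical croton oil (5% in acetone) on inner right ear; left ear got acetone only. At 3 h rats sacrificed, 6 mm ear punches taken, fixed in 4% paraformaldehyde overnight, paraffin-embedded, H&E-stained for edema and inflammatory cell infiltrate; seven animals per group.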

[8] = Cytotoxicity against C57BL/6 mouse peritoneal macrophages assessed as cell viability at 60 uM after 24 hrs by MTT assay; format: cell-based, Peritoneal macrophage; conditions: read-out: Activity
Outline: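 Peritoneal macrophages from thioglycolate-elicited C57BL/6 male mice (harvested by lavage after 4 days, cultured in DMEM/10% FBS) exposed 24 h up to 60 μM; viability by MTT assay.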

Rattus norvegicus [9] = test: Antiinflammatory activity in Sprague-Dawley rat assessed as inhibition of croton oil-induced ear edema at 10 mg/kg, ip administered 1 hr before croton oil challenge measured after 3 hrs post challenge relative to control; format: functional
Outline: (§4)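 Male SD rats given compound i.p. (5, 10 or 15 mg/kg) 1 h before topical croton oil (5% in 100 μL acetone) on the inner right ear; the left ear received acetone alone. After 3 h, rats were killed and 6 mm ear punches were taken and measured for thickness. Inhibition calculated relative to the croton-oil-only group; seven rats per group.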

Mus musculus [10] = test: Inhibition of LPS-induced iNOS mRNA expression in C57BL/6 mouse liver at 10 mg/kg, ip pretreated for 1 hr followed by LPS challenge for 6 hrs by qRT-PCR method; format: functional, organism-based; outline: as §3
RAW264.7 [11] = test: Antiinflammatory activity in mouse RAW264.7 cells assessed as inhibition of LPS-induced IL-6 mRNA expression at 60 uM after 2 to 12 hrs by qRT-PCR method; format: functional, cell-based; outline: as §2
Rattus norvegicus [12] = test: Antiinflammatory activity in Sprague-Dawley rat assessed as inhibition of croton oil-induced ear edema at 15 mg/kg, ip administered 1 hr before croton oil challenge measured after 3 hrs post challenge relative to control; format: functional; outline: as §4

What does the source list for `Cc1cc(=O)c2c(O)c([C@@H]3O[C@H](CO)[C@@H](O)[C@H](O)[C@H]3O)c(O)cc2o1` [BIFLORIN]?
inhibition [1]: Active; inhibition at 60 µM (Peritoneal macrophage): 77.5%; inhibition [2]: Active; inhibition (RAW264.7 [3]): Active; inhibition (Mus musculus [4]): Active; inhibition [5]: Active; inhibition (RAW264.7 [6]): Active; inhibition (Rattus norvegicus [7]): Active; viability at 24 h, 60 µM [8]: 90.4%; inhibition in vivo at 10 mg/kg (Rattus norvegicus [9]): 44.5%; inhibition (Mus musculus [10]): Active; inhibition (RAW264.7 [11]): Active; inhibition in vivo at 15 mg/kg (Rattus norvegicus [12]): 74.7%
